Measured values: ChEMBL document CHEMBL1806466, “2-Amino-4-methyl-5-phenylethyl substituted-7-N-benzyl-pyrrolo[2,3-d]pyrimidines as novel antitumor antimitotic agents that also reverse tumor resistance” (Bioorg Med Chem, 2011)
pIC50: −log10 of the molar value.

Columns and labels:
LOX IMVI = assay: Antitumor activity against human LOXIMVI cells after 48 hrs by sulforhodamine B assay; format: functional
Outline: (§1)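 NCI-60 screen, adherent lines: grown in RPMI 1640 with 5% FBS and 2 mM L-glutamine. Seeded at 5,000–40,000 cells/well by doubling time and preincubated 24 h at 37 °C, 5% CO2, with time-zero plates TCA-fixed. Five concentrations (10-fold or half-log) given for 48 h. Fixed with cold TCA (10% final), then SRB-stained and read at A515. GI50 is 50% reduction of net protein increase versus control.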

NCI-H226 = assay: Antitumor activity against human NCI-H226 cells after 48 hrs by sulforhodamine B assay; format: functional; conditions: NCI-H226, 48 h; outline: as §1
[1] = Cytotoxic activity against Pgp-deficient human MCF7/VP cells expressing MRP1 after 48 hrs by sulforhodamine B assay; format: functional, cell-based
Outline: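 Cells plated at ~15% confluency and allowed 24 h to attach, then exposed to varying test concentrations for 48 h. Survival by SRB binding, reported as % decrease in binding versus ethanol solvent controls, mean of three wells. For NCI/ADR, exposure with 0 or 50 nM vinblastine; for MCF-7/VP, with 0 or 1 nM vincristine.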

DU-145 = assay: Antitumor activity against human DU145 cells after 48 hrs by sulforhodamine B assay; format: functional; conditions: DU-145, 48 h; outline: as §1
CAKI-1 = assay: Antitumor activity against human Caki1 cells after 48 hrs by sulforhodamine B assay; format: functional; conditions: CAKI-1, 48 h; outline: as §1
HL-60(TB) = assay: Antitumor activity against human HL-60(TB) cells after 48 hrs by sulforhodamine B assay; format: functional; conditions: HL-60, 48 h
Outline: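 NCI-60 screen: cells grown in RPMI 1640 with 5% FBS and 2 mM L-glutamine, seeded at 5,000–40,000 cells/well and incubated 24 h at 37 °C, 5% CO2 before dosing. Five concentrations (10-fold or ½-log dilutions from DMSO stock), 48 h. Suspension cells fixed with 80% TCA (final 16%), stained with 0.4% SRB, A515 read. GI50 calculated against time-zero and control growth.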

K562 = assay: Antitumor activity against human K562 cells after 48 hrs by sulforhodamine B assay; format: functional; conditions: K562, 48 h
Outline: (§2)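 NCI-60 screen, suspension lines: grown in RPMI 1640 with 5% FBS and 2 mM L-glutamine. Seeded at 5,000–40,000 cells/well and preincubated 24 h at 37 °C, 5% CO2, with time-zero plates fixed. Five concentrations (10-fold or half-log) given for 48 h. Settled cells fixed with 80% TCA (16% final), then SRB-stained and read at 515 nm. GI50 is from the net growth relative to time zero and control.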

MCF7 [2] = assay: Resistance factor, ratio of IC50 for Pgp-deficient human MCF7/VP cells expressing MRP1 in absence of vincristine to IC50 for drug sensitive human MCF7 cells in presence of 1 nM vincristine
SK-OV-3 = assay: Antitumor activity against human SKOV3 cells after 48 hrs by sulforhodamine B assay; format: functional; conditions: SK-OV-3, 48 h; outline: as §1
UACC-62 = assay: Antitumor activity against human UACC62 cells after 48 hrs by sulforhodamine B assay; format: functional; conditions: UACC-62, 48 h
Outline: (§3)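 NCI-60 panel lines grown in RPMI 1640 with 5% FBS and 2 mM L-glutamine. Cells plated at 5,000–40,000/well by doubling time, given 24 h before drug, then exposed to five concentrations for 48 h at 37 °C. Time-zero plates fixed with TCA. Cells fixed with TCA, stained with 0.4% SRB, read at 515 nm. GI50 = 50% reduction in net protein increase versus control.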

OVCAR-8 = assay: Antitumor activity against human OVCAR8 cells after 48 hrs by sulforhodamine B assay; format: functional; conditions: OVCAR-8, 48 h; outline: as §1
786-0 = assay: Antitumor activity against human 786-0 cells after 48 hrs by sulforhodamine B assay; format: functional; conditions: 786-0, 48 h; outline: as §1
SF-539 = assay: Antitumor activity against human SF539 cells after 48 hrs by sulforhodamine B assay; format: functional; conditions: SF-539, 48 h; outline: as §1
KM12 = assay: Antitumor activity against human KM12 cells after 48 hrs by sulforhodamine B assay; format: functional; conditions: KM12, 48 h; outline: as §1
TK-10 = assay: Antitumor activity against human TK10 cells after 48 hrs by sulforhodamine B assay; format: functional; conditions: TK-10, 48 h; outline: as §3
SR = assay: Antitumor activity against human SR cells after 48 hrs by sulforhodamine B assay; format: functional; outline: as §2
Malme-3M = assay: Antitumor activity against human MALME-3M cells after 48 hrs by sulforhodamine B assay; format: functional; outline: as §1
NCI/ADR-RES = assay: Antitumor activity against human NCI/ADR-RES cells after 48 hrs by sulforhodamine B assay; format: functional; outline: as §1
HCT-116 = assay: Antitumor activity against human HCT116 cells after 48 hrs by sulforhodamine B assay; format: functional; conditions: HCT-116, 48 h; outline: as §1
A549 = assay: Antitumor activity against human A549 cells after 48 hrs by sulforhodamine B assay; format: functional; conditions: A549, 48 h; outline: as §1
MCF7 [3] = assay: Cytotoxic activity against drug-sensitive Pgp-, MRP1-deficient human MCF7 cells after 48 hrs by sulforhodamine B assay; conditions: MCF7, 48 h
OVCAR-3 = assay: Antitumor activity against human OVCAR3 cells after 48 hrs by sulforhodamine B assay; format: functional; conditions: OVCAR-3, 48 h; outline: as §1
SNB-75 = assay: Antitumor activity against human SNB75 cells after 48 hrs by sulforhodamine B assay; format: functional; conditions: SNB-75, 48 h; outline: as §1
NCI-H23 = assay: Antitumor activity against human NCI-H23 cells after 48 hrs by sulforhodamine B assay; format: functional; conditions: NCI-H23, 48 h; outline: as §1
HCT-15 = assay: Antitumor activity against human HCT15 cells after 48 hrs by sulforhodamine B assay; format: functional; conditions: HCT-15, 48 h; outline: as §1
OVCAR-5 = assay: Antitumor activity against human OVCAR5 cells after 48 hrs by sulforhodamine B assay; format: functional; conditions: OVCAR-5, 48 h; outline: as §1
SN12C = assay: Antitumor activity against human SN12C cells after 48 hrs by sulforhodamine B assay; format: functional; outline: as §1
EKVX = assay: Antitumor activity against human EKVX cells after 48 hrs by sulforhodamine B assay; format: functional; outline: as §1
SK-MEL-5 = assay: Antitumor activity against human SK-MEL-5 cells after 48 hrs by sulforhodamine B assay; format: functional; conditions: SK-MEL-5, 48 h; outline: as §1
NCI-H460 = assay: Antitumor activity against human NCI-H460 cells after 48 hrs by sulforhodamine B assay; format: functional; conditions: NCI-H460, 48 h; outline: as §1
MCF7 [4] = assay: Resistance factor, ratio of IC50 for drug-resistant […] human NCI/ADR cells expressing Pgp in absence of vinblastin to IC50 for drug-sensitive human MCF7 cells in presence of 50 nM vinblastin; format: functional
HOP-92 = assay: Antitumor activity against human HOP92 cells after 48 hrs by sulforhodamine B assay; format: functional; conditions: HOP-92, 48 h; outline: as §1
NCI-H522 = assay: Antitumor activity against human NCI-H522 cells after 48 hrs by sulforhodamine B assay; format: functional; conditions: NCI-H522, 48 h; outline: as §1

COc1cc(CCc2cn(Cc3ccccc3)c3nc(N)nc(C)c23)c(OC)c(OC)c1OC
GI50 (LOX IMVI): 5.29 µM
GI50 (NCI-H226): 4.27 µM
pIC50 [1]: 5.05
GI50 (DU-145): 2.5 µM
GI50 (CAKI-1): 2.5 µM
GI50 (HL-60(TB)): 2.06 µM
GI50 (K562): 2.48 µM
Ratio IC50 (MCF7 [2]): 0.37
GI50 (SK-OV-3): 2.98 µM
GI50 (UACC-62): 2.13 µM
GI50 (OVCAR-8): 4.71 µM
GI50 (786-0): 4.5 µM
GI50 (SF-539): 1.86 µM
GI50 (KM12): 3.33 µM
GI50 (TK-10): 7.62 µM
GI50 (SR): 2.35 µM
GI50 (Malme-3M): 10.4 µM
GI50 (NCI/ADR-RES): 2.02 µM
GI50 (HCT-116): 3.68 µM
GI50 (A549): 5.33 µM
pIC50 (MCF7 [3]): 4.62
GI50 (OVCAR-3): 1.2 µM
GI50 (SNB-75): 2.25 µM
GI50 (NCI-H23): 3.61 µM
GI50 (HCT-15): 3.2 µM
GI50 (OVCAR-5): 11.9 µM
GI50 (SN12C): 6.86 µM
GI50 (EKVX): 7.73 µM
GI50 (SK-MEL-5): 1.46 µM
GI50 (NCI-H460): 2.81 µM
Ratio IC50 (MCF7 [4]): 0.29
GI50 (HOP-92): 1.39 µM
GI50 (NCI-H522): 6.05 µM
